Assay results from ChEMBL document CHEMBL1121394, “Oxytocin and lysine-vasopressin with N5,N5-dialkylglutamine in the 4 position: effect of introducing sterically hindered groups into the hydrophilic cluster of neurohypophyseal hormones” (1980).

Key:
Rattus norvegicus [1] = species: Rattus norvegicus; experiment: Compound was tested in vitro for antidiuretic activity in rat; type: functional, Urine; conditions: in the assay text read “in vivo” for “in vitro”
Summary of the method: (§1)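 Anesthetized male Sprague-Dawley rats. Where activity was measurable, Schild four-point design with at least ten determinations on three animals.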

Rattus norvegicus [2] = species: Rattus norvegicus; experiment: Compound was tested for percent maximum uterotonic response; type: functional
Summary of the method: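 Isolated uterine horns from virgin rats in natural estrus, bathed in Mg2+-free van Dyke-Hastings solution. Dose-response by individual injection, doses raised geometrically in 0.5 log10 steps until a maximal response was reached.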

Rattus norvegicus [3] = species: Rattus norvegicus; experiment: Compound was tested in vitro for uterotonic activity in rat; type: functional
Summary of the method: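 Isolated uterine horns from virgin rats in natural estrus (Holton method as modified by Munsick), Mg2+-free van Dyke-Hastings solution as bath. Where activity was measurable, Schild four-point design with at least ten determinations on three animals.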

Rattus norvegicus [4] = species: Rattus norvegicus; experiment: Compound was tested in vitro for pressor activity on rat; type: functional; conditions: in the assay text read “in vivo” for “in vitro”; summary of the method: as §1
Gallus gallus = species: Gallus gallus; experiment: Compound was tested in vitro for avain vasopressor activity; type: functional; conditions: in the assay text read “vasodepressor” for “vasopressor”
Summary of the method: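 Vasodepressor assay in conscious White Leghorn roosters (Coon method, modified). Where activity was measurable, Schild four-point design with at least ten determinations on three animals.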

SMILES: CC[C@H](C)[C@@H]1NC(=O)[C@H](Cc2ccc(O)cc2)NC(=O)[C@@H](N)CSSC[C@@H](C(=O)N2CCC[C@H]2C(=O)N[C@@H](CC(C)C)C(=O)NCC(N)=O)NC(=O)[C@H](CC(N)=O)NC(=O)[C@H](CCC(N)=O)NC1=O [OXYTOCIN]
- Activity (Rattus norvegicus [1]): 3.1 mg
- Max uterotonic response (Rattus norvegicus [2]): 100%
- Activity (Rattus norvegicus [3]): 546 mg
- Activity (Rattus norvegicus [4]): 2.7 mg
- Activity (Gallus gallus): 507 mg
